Assays:
Details in all cases: stereoisomer not certain
UniProt Q920P1 = biological target: T1, UniProt Q920P1
T1 sequence (whole entry): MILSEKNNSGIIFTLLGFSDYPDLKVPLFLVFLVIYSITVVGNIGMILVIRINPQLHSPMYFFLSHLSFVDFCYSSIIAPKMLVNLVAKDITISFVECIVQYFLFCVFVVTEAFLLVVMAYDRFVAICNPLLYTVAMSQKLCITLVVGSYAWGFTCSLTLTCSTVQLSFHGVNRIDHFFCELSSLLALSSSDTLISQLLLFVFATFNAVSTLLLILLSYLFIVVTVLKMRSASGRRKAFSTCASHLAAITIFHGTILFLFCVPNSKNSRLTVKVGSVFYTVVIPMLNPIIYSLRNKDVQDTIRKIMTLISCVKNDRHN
Outline: (§1)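 Each receptor–molecule pair is labelled responsive or non-responsive (inactive) according to whether the original authors judged the measured signal statistically different from baseline. The data were taken from the main text and supplementary material of published papers and checked for typos and inconsistencies. Assay methods differed by source, with transient luciferase assays in mammalian cell lines being common.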

UniProt Q920P2 = biological target: T2, UniProt Q920P2
T2 sequence (whole entry): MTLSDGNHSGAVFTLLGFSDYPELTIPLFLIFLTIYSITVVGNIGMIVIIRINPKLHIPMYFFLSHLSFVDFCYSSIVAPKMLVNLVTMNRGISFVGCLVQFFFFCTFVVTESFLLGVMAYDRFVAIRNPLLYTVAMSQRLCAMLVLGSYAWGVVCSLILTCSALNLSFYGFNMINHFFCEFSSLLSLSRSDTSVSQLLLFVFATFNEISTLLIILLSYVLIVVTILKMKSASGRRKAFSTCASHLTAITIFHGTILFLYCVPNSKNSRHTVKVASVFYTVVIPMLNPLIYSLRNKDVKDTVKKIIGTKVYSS
Outline: as §1

UniProt Q9EPN9 = biological target: T3, UniProt Q9EPN9
T3 sequence (whole entry): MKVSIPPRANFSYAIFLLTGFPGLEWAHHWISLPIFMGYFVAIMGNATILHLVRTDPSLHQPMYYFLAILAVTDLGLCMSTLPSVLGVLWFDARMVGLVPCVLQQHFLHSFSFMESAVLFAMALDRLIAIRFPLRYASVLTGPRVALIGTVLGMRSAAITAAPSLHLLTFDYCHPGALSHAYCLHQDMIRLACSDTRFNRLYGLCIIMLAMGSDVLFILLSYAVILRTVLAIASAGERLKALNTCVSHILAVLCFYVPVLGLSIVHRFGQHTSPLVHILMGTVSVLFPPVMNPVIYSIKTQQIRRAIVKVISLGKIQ
Outline: as §1

UniProt Q9R0K2 = biological target: UniProt Q9R0K2
UniProt Q9R0K2, sequence (Q9R0K2 as listed by the source): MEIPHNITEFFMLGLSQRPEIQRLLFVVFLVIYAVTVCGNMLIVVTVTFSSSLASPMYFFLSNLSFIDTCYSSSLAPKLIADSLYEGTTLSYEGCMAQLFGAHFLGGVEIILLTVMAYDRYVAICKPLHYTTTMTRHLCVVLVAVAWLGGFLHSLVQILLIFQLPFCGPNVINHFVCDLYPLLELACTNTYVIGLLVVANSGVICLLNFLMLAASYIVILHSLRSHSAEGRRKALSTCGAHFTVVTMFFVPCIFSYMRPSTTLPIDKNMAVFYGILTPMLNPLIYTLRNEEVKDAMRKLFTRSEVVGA
Outline: as §1

UniProt Q9WU86 = biological target: T4, UniProt Q9WU86
T4 sequence (whole entry): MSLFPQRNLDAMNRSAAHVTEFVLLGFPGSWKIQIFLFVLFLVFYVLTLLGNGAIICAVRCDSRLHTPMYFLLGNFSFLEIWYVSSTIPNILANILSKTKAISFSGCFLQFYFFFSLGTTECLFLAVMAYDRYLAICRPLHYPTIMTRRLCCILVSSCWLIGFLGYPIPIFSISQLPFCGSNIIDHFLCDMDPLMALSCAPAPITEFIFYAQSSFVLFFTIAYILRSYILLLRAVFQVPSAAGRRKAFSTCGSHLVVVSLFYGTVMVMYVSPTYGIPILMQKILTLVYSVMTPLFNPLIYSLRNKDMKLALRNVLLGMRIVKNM
Outline: as §1

UniProt Q8VH21 = biological target: T5, UniProt Q8VH21
T5 sequence (whole entry): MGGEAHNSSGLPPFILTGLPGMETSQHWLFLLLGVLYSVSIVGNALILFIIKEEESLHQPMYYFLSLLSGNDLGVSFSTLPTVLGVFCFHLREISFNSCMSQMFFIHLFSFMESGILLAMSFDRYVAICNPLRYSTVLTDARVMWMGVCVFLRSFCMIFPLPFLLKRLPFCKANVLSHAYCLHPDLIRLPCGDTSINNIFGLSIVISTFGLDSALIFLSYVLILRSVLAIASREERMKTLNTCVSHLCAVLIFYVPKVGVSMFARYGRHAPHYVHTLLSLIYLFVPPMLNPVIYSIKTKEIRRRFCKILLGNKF
Outline: as §1

UniProt Q924H8 = biological target: T6, UniProt Q924H8
T6 sequence (whole entry): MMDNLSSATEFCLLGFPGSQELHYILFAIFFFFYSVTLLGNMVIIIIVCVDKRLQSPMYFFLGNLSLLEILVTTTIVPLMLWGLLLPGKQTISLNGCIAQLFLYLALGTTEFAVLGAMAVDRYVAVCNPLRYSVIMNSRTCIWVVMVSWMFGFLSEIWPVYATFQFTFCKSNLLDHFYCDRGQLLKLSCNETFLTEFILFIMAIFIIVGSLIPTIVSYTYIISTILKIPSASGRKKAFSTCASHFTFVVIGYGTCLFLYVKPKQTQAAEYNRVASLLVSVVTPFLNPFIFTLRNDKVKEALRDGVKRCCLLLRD
Outline: as §1

UniProt Q924X8 = biological target: UniProt Q924X8
UniProt Q924X8, sequence (Q924X8 as listed by the source): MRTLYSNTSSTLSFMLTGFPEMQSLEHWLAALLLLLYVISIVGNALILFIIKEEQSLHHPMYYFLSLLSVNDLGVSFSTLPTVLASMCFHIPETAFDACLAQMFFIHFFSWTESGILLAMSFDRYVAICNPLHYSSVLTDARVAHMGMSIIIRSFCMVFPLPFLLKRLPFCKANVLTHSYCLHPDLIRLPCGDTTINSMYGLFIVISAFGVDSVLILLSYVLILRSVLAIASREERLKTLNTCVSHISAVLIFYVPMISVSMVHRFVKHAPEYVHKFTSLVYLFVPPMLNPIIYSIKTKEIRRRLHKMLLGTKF
Outline: as §1

UniProt Q99NH4 = biological target: UniProt Q99NH4
UniProt Q99NH4, sequence (Q99NH4 as listed by the source): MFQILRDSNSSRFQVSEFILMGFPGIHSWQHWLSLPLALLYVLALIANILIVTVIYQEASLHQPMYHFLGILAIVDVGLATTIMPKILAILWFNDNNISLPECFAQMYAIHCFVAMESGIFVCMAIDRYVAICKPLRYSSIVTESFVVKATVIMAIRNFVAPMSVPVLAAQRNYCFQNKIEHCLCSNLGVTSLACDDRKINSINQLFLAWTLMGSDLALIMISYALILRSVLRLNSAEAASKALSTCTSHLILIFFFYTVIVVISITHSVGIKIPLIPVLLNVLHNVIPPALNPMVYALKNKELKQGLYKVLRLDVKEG
Outline: as §1

UniProt Q9WU94 = biological target: UniProt Q9WU94
UniProt Q9WU94, sequence (Q9WU94 as listed by the source): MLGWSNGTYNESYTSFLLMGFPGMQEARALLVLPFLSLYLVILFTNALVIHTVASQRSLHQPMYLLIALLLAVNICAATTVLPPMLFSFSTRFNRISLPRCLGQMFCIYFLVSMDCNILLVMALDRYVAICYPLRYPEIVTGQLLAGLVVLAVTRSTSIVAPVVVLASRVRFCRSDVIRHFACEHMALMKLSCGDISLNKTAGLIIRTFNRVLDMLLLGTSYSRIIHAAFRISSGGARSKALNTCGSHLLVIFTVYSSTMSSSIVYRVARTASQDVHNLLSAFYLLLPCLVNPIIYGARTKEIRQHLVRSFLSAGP
Outline: as §1
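Further: active if original authors judged signal statistically different from baseline.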

C=CCc1ccccc1
odorant receptor agonist call (UniProt Q920P1): inactive
odorant receptor agonist call (UniProt Q920P2): inactive
odorant receptor agonist call (UniProt Q9EPN9): inactive
odorant receptor agonist call (UniProt Q9R0K2): inactive
odorant receptor agonist call (UniProt Q9WU86): active

CCCCCCC(Br)C(=O)O (configuration not stated)
odorant receptor agonist call (UniProt Q8VH21): inactive
odorant receptor agonist call (UniProt Q924H8): inactive

COc1ccc(C=O)cc1
odorant receptor agonist call (UniProt Q8VH21): inactive
odorant receptor agonist call (UniProt Q924H8): inactive

O=Cc1ccccc1
odorant receptor agonist call (UniProt Q8VH21): active
odorant receptor agonist call (UniProt Q924H8): inactive

C=CCOC(=O)Cc1ccccc1
odorant receptor agonist call (UniProt Q8VH21): inactive
odorant receptor agonist call (UniProt Q924H8): inactive
odorant receptor agonist call (UniProt Q9EPN9): active
odorant receptor agonist call (UniProt Q9R0K2): active
odorant receptor agonist call (UniProt Q9WU86): inactive

CCC1CCC(=O)O1 (configuration not stated)
odorant receptor agonist call (UniProt Q9EPN9): inactive
odorant receptor agonist call (UniProt Q9R0K2): inactive
odorant receptor agonist call (UniProt Q9WU86): inactive

CSSC
odorant receptor agonist call (UniProt Q8VH21): inactive
odorant receptor agonist call (UniProt Q924H8): inactive

Cc1ccc(OC(=O)Cc2ccccc2)cc1
odorant receptor agonist call (UniProt Q8VH21): inactive
odorant receptor agonist call (UniProt Q924H8): inactive

OCc1ccc2c(c1)OCO2
odorant receptor agonist call (UniProt Q8VH21): inactive
odorant receptor agonist call (UniProt Q924H8): inactive

CC(C=O)Cc1ccc2c(c1)OCO2 (configuration not stated)
odorant receptor agonist call (UniProt Q8VH21): inactive
odorant receptor agonist call (UniProt Q924H8): inactive

O=c1cc(O)c2ccccc2o1
odorant receptor agonist call (UniProt Q8VH21): inactive
odorant receptor agonist call (UniProt Q924H8): inactive
odorant receptor agonist call (UniProt Q9EPN9): inactive
odorant receptor agonist call (UniProt Q9R0K2): inactive
odorant receptor agonist call (UniProt Q9WU86): inactive

C=CCc1ccc2c(c1)OCO2
odorant receptor agonist call (UniProt Q920P1): inactive
odorant receptor agonist call (UniProt Q920P2): inactive

O=Cc1ccc2c(c1)OCO2
odorant receptor agonist call (UniProt Q8VH21): inactive
odorant receptor agonist call (UniProt Q920P1): inactive
odorant receptor agonist call (UniProt Q920P2): inactive
odorant receptor agonist call (UniProt Q924H8): inactive

C=C(C)C1CC=C(C=O)CC1 (configuration not stated)
odorant receptor agonist call (UniProt Q8VH21): inactive
odorant receptor agonist call (UniProt Q924H8): inactive

O=C(O)CCCCCCCBr
odorant receptor agonist call (UniProt Q924X8): active
odorant receptor agonist call (UniProt Q99NH4): active
odorant receptor agonist call (UniProt Q9WU94): inactive

c1ccncc1
odorant receptor agonist call (UniProt Q920P1): inactive
odorant receptor agonist call (UniProt Q920P2): inactive

CCCCC(Br)C(=O)O (configuration not stated)
odorant receptor agonist call (UniProt Q8VH21): inactive
odorant receptor agonist call (UniProt Q924H8): inactive
odorant receptor agonist call (UniProt Q99NH4): active

O=CC=Cc1ccccc1
odorant receptor agonist call (UniProt Q8VH21): inactive
odorant receptor agonist call (UniProt Q924H8): inactive

Oc1ccccc1Br
odorant receptor agonist call (UniProt Q8VH21): inactive
odorant receptor agonist call (UniProt Q924H8): inactive

Reference: the M2OR odorant receptor database
